# Activity calls are given as the source filed them. The calls are words filed in the database; no cut-off is given here.
# Legend:
# [1] = Antiproliferative activity against human PC3 cells after 96 hrs by MTT assay; format: functional; conditions: PC-3, 96 h
# Method in brief: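 PC-3 cells grown in RPMI1640 with 10% heat-inactivated FBS; seeded 2×10³ cells/well, 24 h at 37°C, 5% CO₂, then compound at various concentrations for 96 h. MTT (2 mg/mL) added for 4 h, formazan dissolved in DMSO, absorbance 570 nm. GI₅₀ from inhibition ratios versus untreated cells; three independent experiments, mean reported.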
# [2] = target: T1, Serine/threonine-protein kinase pim-1 (Homo sapiens, UniProt P11309); assay: Inhibition of Pim1 kinase (unknown origin) using substrate S3 after 50 mins by HTRF assay
# Target sequence in this assay (P11309 whole entry): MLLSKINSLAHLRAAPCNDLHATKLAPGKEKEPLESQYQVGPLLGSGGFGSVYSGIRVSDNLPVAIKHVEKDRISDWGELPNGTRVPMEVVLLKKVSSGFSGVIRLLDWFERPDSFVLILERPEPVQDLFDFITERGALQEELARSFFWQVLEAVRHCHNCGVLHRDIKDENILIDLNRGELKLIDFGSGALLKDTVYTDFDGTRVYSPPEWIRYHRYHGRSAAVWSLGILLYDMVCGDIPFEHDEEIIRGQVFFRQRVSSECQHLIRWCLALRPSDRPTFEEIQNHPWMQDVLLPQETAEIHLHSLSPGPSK
# [3] = target: T1, Serine/threonine-protein kinase pim-1; assay: Inhibition of Pim1 kinase in human PC3 cells assessed as decrease in BAD phosphorylation level at 8 to 16 uM after 24 hrs by Western blot analysis; format: cell-based; conditions: PC-3
# Target sequence in this assay (P11309 whole entry, looked up): as the sequence (P11309 whole entry) above
# [4] = target: T1, Serine/threonine-protein kinase pim-1; assay: Inhibition of Pim1 kinase in human PC3 cells assessed as increase in p21 level at 8 to 16 uM after 24 hrs by Western blot analysis; format: cell-based; conditions: PC-3
# Target sequence in this assay (P11309 whole entry, looked up): as the sequence (P11309 whole entry) above
# [5] = target: T1, Serine/threonine-protein kinase pim-1; assay: Inhibition of Pim1 kinase in human PC3 cells assessed as increase in p27 level at 8 to 16 uM after 24 hrs by Western blot analysis; format: cell-based; conditions: PC-3
# Target sequence in this assay (P11309 whole entry, looked up): as the sequence (P11309 whole entry) above
# [6] = system: PC-3; assay: Induction of ERK phosphorylation in human PC3 cells at 8 to 16 uM after 24 hrs by Western blot analysis; format: cell-based
# [7] = Cell cycle arrest in human PC3 cells assessed as cell accumulation at sub-G1 phase at 8 uM after 48 hrs by Propidium Iodide staining based flow cytometric analysis (reference value: 2.5%); format: functional; conditions: PC-3
# Method in brief: (§1)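 PC-3 cells in six-well plates treated 0, 8, 12 or 16 μM for 24 or 48 h. Floating and adherent cells pooled, PBS-washed, fixed in ice-cold 70% ethanol at -20°C overnight, treated with 1 mg/mL RNase at 37°C for 30 min, stained with PI at 50 μg/mL final. DNA content read by flow cytometry, excitation 488 nm, emission 625 nm.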
# [8] = Cell cycle arrest in human PC3 cells assessed as cell accumulation at G0/G1 phase at 8 uM after 48 hrs by Propidium Iodide staining based flow cytometric analysis (reference value: 57.9%); format: functional; conditions: PC-3; method in brief: as §1
# [9] = Cell cycle arrest in human PC3 cells assessed as cell accumulation at G2/M phase at 8 uM after 48 hrs by Propidium Iodide staining based flow cytometric analysis (reference value: 32.4%); format: functional; conditions: PC-3; method in brief: as §1
# [10] = Cell cycle arrest in human PC3 cells assessed as cell accumulation at sub-G1 phase at 12 uM after 48 hrs by Propidium Iodide staining based flow cytometric analysis (reference value: 2.5%); format: functional; conditions: PC-3; method in brief: as §1
# [11] = Cell cycle arrest in human PC3 cells assessed as cell accumulation at G0/G1 phase at 12 uM after 48 hrs by Propidium Iodide staining based flow cytometric analysis (reference value: 57.9%); format: functional; conditions: PC-3; method in brief: as §1
# [12] = Cell cycle arrest in human PC3 cells assessed as cell accumulation at G2/M phase at 12 uM after 48 hrs by Propidium Iodide staining based flow cytometric analysis (reference value: 32.4%); format: functional; conditions: PC-3; method in brief: as §1
# [13] = Cell cycle arrest in human PC3 cells assessed as cell accumulation at sub-G1 phase at 16 uM after 48 hrs by Propidium Iodide staining based flow cytometric analysis (reference value: 2.5%); format: functional; conditions: PC-3; method in brief: as §1
# [14] = Cell cycle arrest in human PC3 cells assessed as cell accumulation at G0/G1 phase at 16 uM after 48 hrs by Propidium Iodide staining based flow cytometric analysis (reference value: 57.9%); format: functional; conditions: PC-3; method in brief: as §1
# [15] = Cell cycle arrest in human PC3 cells assessed as cell accumulation at G2/M phase at 16 uM after 48 hrs by Propidium Iodide staining based flow cytometric analysis (reference value: 32.4%); format: functional; conditions: PC-3; method in brief: as §1
# [16] = Cell cycle arrest in human PC3 cells assessed as cell accumulation at sub-G1 phase at 8 uM after 24 hrs by Propidium Iodide staining based flow cytometric analysis (reference value: 1.7%); format: functional; conditions: PC-3; method in brief: as §1
# [17] = Cell cycle arrest in human PC3 cells assessed as cell accumulation at G0/G1 phase at 8 uM after 24 hrs by Propidium Iodide staining based flow cytometric analysis (reference value: 57.1%); format: functional; conditions: PC-3; method in brief: as §1
# [18] = Cell cycle arrest in human PC3 cells assessed as cell accumulation at G2/M phase at 8 uM after 24 hrs by Propidium Iodide staining based flow cytometric analysis (reference value: 32%); format: functional; conditions: PC-3; method in brief: as §1
# [19] = Cell cycle arrest in human PC3 cells assessed as cell accumulation at sub-G1 phase at 12 uM after 24 hrs by Propidium Iodide staining based flow cytometric analysis (reference value: 1.7%); format: functional; conditions: PC-3; method in brief: as §1
# [20] = Cell cycle arrest in human PC3 cells assessed as cell accumulation at G0/G1 phase at 12 uM after 24 hrs by Propidium Iodide staining based flow cytometric analysis (reference value: 57.1%); format: functional; conditions: PC-3; method in brief: as §1
# [21] = Cell cycle arrest in human PC3 cells assessed as cell accumulation at G2/M phase at 12 uM after 24 hrs by Propidium Iodide staining based flow cytometric analysis (reference value: 32%); format: functional; conditions: PC-3; method in brief: as §1
# [22] = Cell cycle arrest in human PC3 cells assessed as cell accumulation at sub-G1 phase at 16 uM after 24 hrs by Propidium Iodide staining based flow cytometric analysis (reference value: 1.7%); format: functional; conditions: PC-3; method in brief: as §1
# [23] = Cell cycle arrest in human PC3 cells assessed as cell accumulation at G0/G1 phase at 16 uM after 24 hrs by Propidium Iodide staining based flow cytometric analysis (reference value: 57.1%); format: functional; conditions: PC-3; method in brief: as §1
# [24] = Cell cycle arrest in human PC3 cells assessed as cell accumulation at G2/M phase at 16 uM after 24 hrs by Propidium Iodide staining based flow cytometric analysis (reference value: 32%); format: functional; conditions: PC-3; method in brief: as §1
# [25] = target: T1, Serine/threonine-protein kinase pim-1; assay: Inhibition of Pim1 kinase in human PC3 cells assessed as decrease in c-Myc level at 8 to 16 uM after 24 hrs by Western blot analysis; format: cell-based; conditions: PC-3
# Target sequence in this assay (P11309 whole entry, looked up): as the sequence (P11309 whole entry) above
# [26] = target: T1, Serine/threonine-protein kinase pim-1; assay: Inhibition of Pim1 kinase in human PC3 cells assessed as decrease in 4E-BP1 phosphorylation level at 8 to 16 uM after 24 hrs by Western blot analysis; format: cell-based; conditions: PC-3
# Target sequence in this assay (P11309 whole entry, looked up): as the sequence (P11309 whole entry) above
compound,measurement,setting,value
Oc1cccc2ccc(Oc3ccccn3)nc12,GI50,[1],> 30 µM
Oc1ccc(Cl)c2ccc(Sc3ccccn3)nc12,GI50,[1],10.2 µM
CN1CCC(CNc2ccc3ncc(-c4cccc(OC(F)(F)F)c4)n3n2)CC1 [SGI-1776],GI50,[1],4.86 µM
COc1ccc(Cl)c2ccc(Nc3cc(C)ccn3)nc12,GI50,[1],> 30 µM
Oc1cccc2ccc(Nc3ccccn3)nc12,GI50,[1],2.6 µM
Oc1ccc(Br)c2ccc(Oc3ccccn3)nc12,GI50,[1],> 30 µM
Oc1cccc2ccc(Sc3ccccn3)nc12,IC50,[2],> 10 µM
same,GI50,[1],20.9 µM
Clc1ccnc(Nc2ccc3ccccc3n2)c1,GI50,[1],> 30 µM
c1ccc(Nc2ccc3ccccc3n2)nc1,IC50,[2],> 10 µM
same,GI50,[1],> 30 µM
Cc1ccnc(Nc2ccc3ccccc3n2)c1,GI50,[1],26.7 µM
COc1cccc2ccc(Nc3cc(C)ccn3)nc12,GI50,[1],3.82 µM
Cc1ccnc(Nc2ccc3c(Cl)ccc(O)c3n2)c1,GI50,[1],10.2 µM
COc1ccc(Cl)c2ccc(Nc3ccccn3)nc12,GI50,[1],29.2 µM
COc1ccc(Cl)c2ccc(Nc3cc(Cl)ccn3)nc12,GI50,[1],> 30 µM
Oc1ccc(Cl)c2ccc(Nc3cc(Cl)ccn3)nc12,GI50,[1],25.5 µM
Oc1ccc(Cl)c2ccc(Oc3ccccn3)nc12,GI50,[1],> 30 µM
COc1cccc2ccc(Nc3ccccn3)nc12,GI50,[1],7.47 µM
Oc1ccc(Cl)c2ccc(Nc3ccccn3)nc12,inhibition,[3],Dose-dependent effect
same,inhibition,[4],Dose-dependent effect
same,inhibition,[5],Dose-dependent effect
same,IC50,[2],0.75 µM
same,Activity,[6],Active
same,Activity,[7],13.1%
same,Activity,[8],52.9%
same,Activity,[9],25%
same,GI50,[1],1.29 µM
same,Activity,[10],27.7%
same,Activity,[11],44.4%
same,Activity,[12],20%
same,Activity,[13],52.6%
same,Activity,[14],31%
same,Activity,[15],11%
same,Activity,[16],2.9%
same,Activity,[17],65.2%
same,Activity,[18],19.3%
same,Activity,[19],10.4%
same,Activity,[20],64.5%
same,Activity,[21],17.3%
same,Activity,[22],31.5%
same,Activity,[23],48.1%
same,Activity,[24],13.9%
same,Activity,[25],Dose-dependent effect
same,inhibition,[26],Dose-dependent effect
Oc1cccc2ccc(Nc3cc(Cl)ccn3)nc12,GI50,[1],2.81 µM
Cc1ccnc(Nc2ccc3cccc(O)c3n2)c1,GI50,[1],5.84 µM
COc1cccc2ccc(Nc3cc(Cl)ccn3)nc12,GI50,[1],11.8 µM
Oc1ccc(Br)c2ccc(Sc3ccccn3)nc12,GI50,[1],10.2 µM
